The array DNA melting data of Ke et al. (doi:10.1101/2024.01.08.574731)

How the values were obtained:
[1] = folding enthalpy; higher = less favourable; fluorescence melt of hairpins on a sequencing array, two-state fit; settings: sodium 0.088 M
In short: (§1)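 On a sequenced MiSeq flow cell, library hairpins with annealed Cy3 and quencher oligos were imaged for Cy3 fluorescence in 2.5 °C steps up to 60 °C, in 50 mM Na-HEPES pH 8.0, 25 mM NaCl. Normalisation used pre-quench Cy3 and control constructs. Bootstrapped two-state fits gave melting temperature and folding enthalpy, combined by inverse variance across four replicates and with fitted temperatures raised by 9.35 °C to match UV melts.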

[2] = melting temperature; fluorescence melt of hairpins on a sequencing array, two-state fit, raised by 9.35 °C to match UV melts; settings: sodium 0.088 M
In short: as §1

Sequence | folding enthalpy [1] [kcal/mol] | Tm [2] [°C]
GATTCGCGAAAGCGCATC (((.(((....))).))) | -21.5 | 42.7
GATCATAAAATGATC ((((((...)))))) | -30.7 | 48
GCAACGCGAAAGCCTCGC ((.(.((....)).).)) | -7.26 | 30.9
GAAGGCGAAAGCCAATTC ((((((....)))..))) | -11.2 | 39.5
GCACGTGGAAACATGTGC ((((.((....)).)))) | -36.8 | 56.9
GACGGTGGAAACACCATC ((.((((....)))).)) | -16.2 | 36.5
GCGATATGTCGC ((((....)))) | -26.4 | 55
GGACTTGGAAACAAGTTC (.(((((....))))).) | -29.8 | 47.5
GCCAAGCGAAAGCCGGGC (((..((....))..))) | -22.4 | 57.7
GCGTTCGGAAACGGACGC ((((.((....)).)))) | -40.2 | 64
GATCCACCTCTGGATC ((((((....)))))) | -33 | 49
GGCAGCGAAAGCTAGGCC ((((((....)))..))) | -28.6 | 55.3
GCCGACCGAAAGGTAGGC (((.(((....))).))) | -37.5 | 69.3
GGATCTACGAAAGTATCC (((..(((....)))))) | -11.3 | 32.9
CGCCGCGGAAACGCCGCG (((.(((....))).))) | -14.9 | 63.6
GGATGCGGAAACGCGTCC (((.(((....))).))) | -47.5 | 61.8
GTGCGGCGAAAGCCCAC (((.(((....)))))) | -20.7 | 57.6
GGAGACGAAAGTCAGTCC ((((((....)))..))) | -13.6 | 31.6
GCGGACCACCGC ((((....)))) | -24.2 | 59.9
GATCACGAAAGTGGATC ((((((....))).))) | -18.2 | 46.9
GGCGACGAAAGTCTGGCC ((((((....)))..))) | -23.3 | 53.7
GACATGGAAACATGTC ((((((....)))))) | -38.2 | 56
GGATTGACGAAAGTCTCC (((..(((....)))))) | -13.7 | 28.4

Sequence | folding enthalpy [1] [kcal/mol] | Tm [2] [°C]
GCTGACCGAAAGGTGAGC (((.(((....))).))) | -38.4 | 55.4
GATGCGGGAAACCGTATC (((.(((....))).))) | -34.4 | 50.3
GTTGAGACGAAAGTCAAC (((..(((....)))))) | -15.6 | 38.4
GCTGTACGAAAGTAAGC (((.(((....)))))) | -27.1 | 49.2
GTTACCGAAAGGTGAAAC ((((((....)))..))) | -9.44 | 27.5
GCAATCGAAAGATAGTGC ((((((....)))..))) | -22.9 | 32
GCTGTGGGAAACCATGGC ((..(((....)))..)) | -33.5 | 44.5
GGTGTTCGAAAGAAAACC (((.(((....))).))) | -25.3 | 45.2
GGAGGACGAAAGTCGTCC (((.(((....))).))) | -28.9 | 59.4
GGTGTTGGAAACGACATC (.(((.(....).))).) | -21.3 | 33.2
GCGCTCCCGAAAGGGCGC (((..(((....)))))) | -35 | 62.2
GTTTACGCGAAAGCGAAC (((..(((....)))))) | -9.1 | 31.8
GCGCTAGGAAACTAGTGC ((.((((....)))).)) | -44.7 | 53.3
GACATAGCGAAAGCTGTC (((..(((....)))))) | -20.5 | 47.1
GCGAGACGTCGC ((((....)))) | -8.79 | 52.9
GTGACCGAAAGGTTGCAC ((((((....)))..))) | -13.8 | 42.2
GACACCCGAAAGGGAGTC (((.(((....))).))) | -29.6 | 57.5
GCGCTTGCGAAAGCACGC (((..(((....)))))) | -15.9 | 55.2
GATCGCGGGGCGATC ((((((...)))))) | -29.8 | 68
GGTTGAGGAAACTCGATC (.(.(((....))).).) | -16.8 | 29.8
GCATATCGAAAGATCTGC (((.(((....))).))) | -31.2 | 43.9
GATCAGTAGGCTGATC ((((((....)))))) | -42.3 | 52.4
GCAATCGGAAACGATTAC (.(((((....))))).) | -16.1 | 38

Sequence | folding enthalpy [1] [kcal/mol] | Tm [2] [°C]
GACGTTGGAAACAATGTC (((.(((....))).))) | -37.3 | 48.4
GACCACGAAAGTGGTGTC ((((((....)))..))) | -12.2 | 55.4
GGGGAGGGAAACTTCCCC (((((.(....).))))) | -33 | 50.9
GGATGCTCGAAAGAGTCC (((..(((....)))))) | -12.1 | 29.1
GCAGGTGGAAACGTCTGC ((((..(....)..)))) | -25.7 | 42.5
GGACAGCCGAAAGGCTCC (((..(((....)))))) | -7.98 | 31.2
GGTCTAGGAAACTAGGCC ((.((((....)))).)) | -46.1 | 51.1
GACTACGGAAACGTAGTC (((((((....))))))) | -37.8 | 61.4
GGGTCCACGAAAGTGCCC (((..(((....)))))) | -17.9 | 40.8
GTGACCCCGAAAGGGCAC (((..(((....)))))) | -24.9 | 50.8
GTGTGCGGAAACGCGCAC (((.(((....))).))) | -27.7 | 67.7
GCGTTAGGAAACTAGCGC (((.(((....))).))) | -46.9 | 52.4
GATCCGAAACCGGATC ((((((....)))))) | -38 | 53.4
GATCGTACCGACGATC ((((((....)))))) | -53.3 | 53.4
GTTATACGAAAGTACAAC (((.(((....))).))) | -17.4 | 33.2
GTAGACGAAAGTCAGTAC ((((((....)))..))) | -9.2 | 28.6
GCTTCACCGAAAGGTAGC (((..(((....)))))) | -16.8 | 35.3
GTACTGCGAAAGCATTAC (((.(((....))).))) | -22.5 | 41.7
GATGTGGGAAACTACATC (((((.(....).))))) | -36.5 | 44.9
GCCGGCGAAAGCCCCGGC ((((((....)))..))) | -18.3 | 55.2
GTTTCTCGAAAGAGAAC (((.(((....)))))) | -17.1 | 42.4
GGTAACGGAAACGTTACC (((((((....))))))) | -45.6 | 63.2
GCATCAGGAAACTGGTGC (((.(((....))).))) | -40.9 | 53.4

Sequence | folding enthalpy [1] [kcal/mol] | Tm [2] [°C]
GGTCACCGAAAGGTAACC (((.(((....))).))) | -27.5 | 48.4
GCATAGCGAAAGCTCGGC ((..(((....)))..)) | -16.2 | 36.5
GGAGGCGAAAGCCGTTCC ((((((....)))..))) | -8.29 | 41.6
GTTCCCCCGAAAGGGAAC (((..(((....)))))) | -34.7 | 51.6
GCCATGCGAAAGCTTAGC ((.(.((....)).).)) | -13.1 | 28
GTACCCGAAAGGGGCTAC ((((((....)))..))) | -14.3 | 41.4
GATCCTGGAAACAGAATC (((.(((....))).))) | -16.8 | 30.1
GTTTCGGGAAACTGGAAC (((.(.(....).).))) | -13.5 | 39.8
GTCGCTGGAAACAGCAAC ((.((((....)))).)) | -15 | 41.7
GTACGCCCGAAAGGGTAC (((..(((....)))))) | -11.4 | 33.2
GAACAGCCGAAAGGCTTC (((..(((....)))))) | -5.48 | 24.5
GCGACCGAAAGGTCCCGC ((((((....)))..))) | -13.3 | 42.1
GTTAGCGAAAGCTTAAC ((((((....))).))) | -13.9 | 42.8
GAATGTGGAAACACGTTC (((.(((....))).))) | -32.3 | 47.8
GCGCTACGAAAGTAACGC (((.(((....))).))) | -41.1 | 56.5
GTGTCGCGAAAGCGTCAC (((.(((....))).))) | -31.9 | 63
GAAGTAGAAATACTTC ((((((....)))))) | -26.5 | 42.5
GGCTTCGGAAACGGAGCC ((((.((....)).)))) | -42.2 | 59.1
GTGTTCTCGAAAGAGCAC (((..(((....)))))) | -24.7 | 41.8
GTTGCCGGAAACGGCAGC (.(((((....))))).) | -14.4 | 57.5
GGTGTCGCGAAAGCGACC (((..(((....)))))) | -7.75 | 54
GCGGCAGGAAACCGCCGC (((((.(....).))))) | -30.6 | 69.3
